According to ChEMBL document CHEMBL4411261, “Down-Regulation of the Androgen Receptor by G-Quadruplex Ligands Sensitizes Castration-Resistant Prostate Cancer Cells to Enzalutamide” (J Med Chem, 2018):
Activity calls are given as the source filed them. The calls are words filed in the database; no cut-off is given here.

How the values were obtained:
[1] = Stabilization of 5'-FAM/3'-TAMRA labelled CTATAGCGCGCTATAG dsDNA (unknown origin) assessed as change in melting temperature t1/2 at 1 uM after 16 hrs in presence of 100 mM K+ by FRET assay
Method in brief: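 FRET melting: FAM/TAMRA dual-labelled oligos (0.25 μM) folded in 10 mM lithium cacodylate pH 7.4 with 100 mM KCl (95 °C 5 min, cooled 4 h); ligand added at 1 μM final, 16 h room temperature. FAM emission followed 30−95 °C at 1 °C/min; curves normalized 0 to 1, T1/2 at 0.5 fraction.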

Quadruplex DNA [2] = assay: Binding affinity to 5'-Biotinylated-AR1 G-quadruplex oligonucleotide (unknown origin) by SPR analysis relative to control; format: nucleic-acid assay
PC-3 [3] = assay: Cytotoxicity against human PC3 cells assessed as reduction in cell viability after 48 hrs by MTS assay; format: functional, cell-based; details: PC-3, 48 h
Method in brief: (§1)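 Cells kept in RPMI-1640 with 10% fetal calf serum, 37 °C, 5% CO2. Seeded, after 24 h treated with 0.0001, 0.001, 0.01, 0.1, 1 and 10 μM compound (DMSO stocks freshly diluted in medium) for 48 h. MTS added 4 h, absorbance 490 nm; IC50 from curves of % viability inhibition versus DMSO-treated cells against log concentration.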

LNCaP = assay: Cytotoxicity against human LNCAP cells expressing androgen receptor T877A point mutant assessed as reduction in cell viability after 48 hrs by MTS assay; format: functional, cell-based; method in brief: as §1
[4] = Drug uptake in human 22Rv1 cells expressing full length androgen receptor H875Y point mutant at 160 nM after 24 hrs by DAPI staining-based fluorescence microscopic analysis; format: ADME, cell-based; details: cwr22r, 0.16 µM
Quadruplex DNA [5] = assay: Stabilization of AR G-quadruplex oligonucleotide in human 22Rv1 cells assessed as reduction in AR mRNA expression at IC50 after 6 to 72 hrs by RT-PCR analysis; format: cell-based; details: TDE = time-dependent effect
Method in brief: (§2)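 Transcripts quantified by TaqMan real-time PCR with RNaseP as normalizer; relative quantity versus untreated cells by the 2−ΔΔCt method. Panel genes measured with a 92-gene cancer-mechanism TaqMan array.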

Quadruplex DNA [6] = assay: Stabilization of AR G-quadruplex oligonucleotide in human LNCAP cells assessed as reduction in AR-FL protein level by immunoblotting assay; format: cell-based
Method in brief: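 Lysate proteins immunoblotted. Vinculin or β-actin used as loading control, peroxidase-linked secondary antibodies, ECL chemiluminescent detection, autoradiography, densitometric scan. Untreated cells received DMSO.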

Quadruplex DNA [7] = assay: Stabilization of AR G-quadruplex oligonucleotide in human 22Rv1 cells assessed as down-regulation of KLK3 mRNA expression at IC50 after 6 to 72 hrs by RT-PCR analysis; format: cell-based; method in brief: as §2
Quadruplex DNA [8] = assay: Stabilization of AR G-quadruplex oligonucleotide in human LNCAP cells assessed as reduction in AR mRNA expression at IC50 after 48 hrs by RT-PCR analysis; format: cell-based
Method in brief: (§3)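 Cells grown in RPMI-1640 with 10% fetal calf serum, 37 °C, 5% CO2, treated at an equitoxic concentration. Transcripts quantified by TaqMan real-time RT-PCR, normalized to RNaseP, expressed as relative quantity versus untreated cells (calibrator) by the 2−ΔΔCt method.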

Quadruplex DNA [9] = assay: Stabilization of AR G-quadruplex oligonucleotide in human LNCAP cells assessed as reduction in AR mRNA expression at IC50 after 72 hrs by RT-PCR analysis; format: cell-based; method in brief: as §3
Quadruplex DNA [10] = assay: Stabilization of AR G-quadruplex oligonucleotide in human LNCAP cells assessed as down-regulation of KLK3 mRNA expression at IC50 after 48 hrs by RT-PCR analysis; format: cell-based; method in brief: as §2
Quadruplex DNA [11] = assay: Stabilization of AR G-quadruplex oligonucleotide in human 22Rv1 cells assessed as reduction in AR-FL protein level by immunoblotting assay; format: cell-based
Quadruplex DNA [12] = assay: Stabilization of AR1 G-quadruplex oligonucleotide (unknown origin) assessed as melting temperature at 16 uM after 16 hrs in presence of 100 mM K+ by CD spectra analysis (reference value: 74.9 +/- 0.3 degreeC); format: nucleic-acid assay
[13] = Stabilization of AGTGAGAGTGAGAGAGAGAGTGAGAGTGAGAGTGA ssDNA (unknown origin) assessed as effect on conformational change at 16 uM after 16 hrs in presence of 100 mM K+ by CD spectra analysis
Method in brief: (§4)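 CD: oligos at 4 μM final in 10 mM lithium cacodylate pH 7.4, 100 mM KCl, annealed 95 °C 5 min then 4 h room temperature; duplex from equimolar strands. Ligand 16 μM final, 16 h room temperature. Spectra 230−320 nm, 5 mm cell, two scans averaged at 20 °C, buffer-subtracted; melting from spectra 20−90 °C in 5 °C steps.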

[14] = Stabilization of AGTGAGAGTGAGAGAGAGAGTGAGAGTGAGAGTGA/TCACTCTCACTCTCACTCTCTCTCTCACTCTCACT dsDNA (unknown origin) assessed as assessed as effect on conformational change at 16 uM after 16 hrs in presence of 100 mM K+ by CD spectra analysis; method in brief: as §4
Quadruplex DNA [15] = assay: Stabilization of AR G-quadruplex oligonucleotide in human DU145 cells assessed as up-regulation of WNT1 mRNA expression at IC50 after 48 hrs by RT-PCR analysis; format: cell-based; method in brief: as §2
Quadruplex DNA [16] = assay: Stabilization of AR G-quadruplex oligonucleotide in human 22Rv1 cells assessed as inhibition of telomerase activity at IC50 after 48 hrs by TRAP assay; format: cell-based
CWR22R [17] = assay: Synergistic cytotoxicity against human 22Rv1 cells expressing full length androgen receptor H875Y point mutant assessed as reduction in cell viability at 0.001 to 0.1 uM after 72 hrs in presence of Enzalutamide by MTS assay based CI-Fa plot analysis; format: functional
Method in brief: (§5)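 Cells in RPMI-1640 with 10% fetal calf serum were exposed to ligand (0.001−0.1 μM) plus enzalutamide (0.5−50 μM) at a fixed ratio, five concentrations, for 72 h at 37 °C, 5% CO2. Viability read by MTS absorbance at 490 nm after 4 h. Combination index computed at ED50 and ED75 by the Chou–Talalay method.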

PC-3 [18] = assay: Effect on JUN mRNA expression in human PC3 cells at IC50 after 48 hrs by RT-PCR analysis; format: functional, cell-based; method in brief: as §2
Quadruplex DNA [19] = assay: Stabilization of AR G-quadruplex oligonucleotide in human 22Rv1 cells assessed as reduction in basal AKT1 levels at IC50 after 48 hrs by Western immunoblot assay; format: cell-based
CWR22R [20] = assay: Synergistic cytotoxicity against human 22Rv1 cells expressing full length androgen receptor H875Y point mutant assessed as ED50 for Enzalutamide at 0.001 to 0.1 uM after 72 hrs by MTS assay; format: functional; details: 22Rv1, 72 h, read-out: ED50 (the source's name); method in brief: as §5
CWR22R [21] = assay: Synergistic cytotoxicity against human 22Rv1 cells expressing full length androgen receptor H875Y point mutant assessed as ED75 for Enzalutamide at 0.001 to 0.1 uM after 72 hrs by MTS assay; format: functional; method in brief: as §5
PC-3 [22] = assay: Synergistic cytotoxicity against human PC3 cells assessed as ED50 for Enzalutamide at 0.001 to 0.1 uM after 72 hrs by MTS assay; details: PC-3, 72 h

- ΔTm [1]: 1 °C
- RBA (Quadruplex DNA [2]): 100%
- Drug uptake [4]: Active
- Tm (Quadruplex DNA [12]): > 90 °C
- Activity [13]: inactive
- Activity [14]: inactive
Structure (SMILES): CN(C)CCCn1c(=O)c2ccc3c(=O)n(CCCN(C)C)c(=O)c4c5[nH]c6ccccc6[nH]c5c(c1=O)c2c34.Cl.Cl
- IC50 (PC-3 [3]): 180 nM
- IC50 (LNCaP): 140 nM
- Activity (Quadruplex DNA [5]): Tde
- Activity (Quadruplex DNA [6]): Active
- Activity (Quadruplex DNA [7]): Active
- Activity (Quadruplex DNA [8]): Active
- Activity (Quadruplex DNA [9]): inactive
- Activity (Quadruplex DNA [10]): Active
- Activity (Quadruplex DNA [11]): Active
- Activity (Quadruplex DNA [15]): Active
- inhibition (Quadruplex DNA [16]): Active
- CI (CWR22R [17]): <0.5
- Activity (PC-3 [18]): inactive
- Activity (Quadruplex DNA [19]): Active
- EC50 (CWR22R [20]): 290 nM
- ED75 (CWR22R [21]): 370 nM
- EC50 (PC-3 [22]): 2180 nM
